Measured values published in ChEMBL document CHEMBL4373633, “New methods to assess 6-thiopurine toxicity and expanding its therapeutic application to pancreatic cancer via small molecule potentiators” (Medchemcomm, 2019).
Calls of active or inactive are those of the source. The rule behind the calls is not given here.

How the values were obtained:
[1] = target: T1, UDP-glucose 6-dehydrogenase (Streptococcus pyogenes, UniProt P0C0F4); assay: Inhibition of Streptococcus pyogenes UDPGDH expressed in Escherichia coli assessed as inhibitior constant after 20 to 120 secs by UV-VIS spectroscopic analysis
T1 sequence (P0C0F4 whole entry): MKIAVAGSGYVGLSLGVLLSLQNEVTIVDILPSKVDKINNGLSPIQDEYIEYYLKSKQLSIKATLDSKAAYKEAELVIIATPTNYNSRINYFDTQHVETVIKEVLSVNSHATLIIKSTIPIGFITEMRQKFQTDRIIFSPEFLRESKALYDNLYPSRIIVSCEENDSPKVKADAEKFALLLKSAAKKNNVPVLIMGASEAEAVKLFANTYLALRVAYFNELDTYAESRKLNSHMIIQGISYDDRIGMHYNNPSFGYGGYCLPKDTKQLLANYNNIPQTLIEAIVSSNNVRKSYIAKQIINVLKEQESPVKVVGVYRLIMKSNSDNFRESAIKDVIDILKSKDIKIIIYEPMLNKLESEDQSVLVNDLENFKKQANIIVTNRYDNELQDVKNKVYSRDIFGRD

[2] = Inhibition of UDPGDH/UGT-1A in hepatocytes (unknown origin) assessed as reduction in BDG production at 25 uM by HPLC analysis; assay type: ADME, cell-based; settings: human
[3] = target: T1, UDP-glucose 6-dehydrogenase; assay: Inhibition of Streptococcus pyogenes UDPGDH expressed in Escherichia coli assessed as inhibitior constant by mesuring UDPGA production after 20 to 120 secs by HPLC analysis
Procedure, shortened: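 UDPGA formed by UDPGDH was quantified by reverse-phase C18 HPLC at 262 nm against a UDPGA standard curve. Aqueous phase 8 mM imidazole/2.5 mM TBAHS, pH 6.5; organic phase methanol; 0.5 mL/min gradient over a 23 min run. UDPG was varied at several inhibitor levels. Slopes of the lines were plotted against inhibitor concentration, and Ki was taken as the […] x-intercept.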

MIA PaCa-2 [4] = assay: Synergistic antiproliferative activity against human MIAPaCa2 cells assessed as cell death at 5 uM after 72 hrs in presence of 100 uM 6TP by alamar blue assay (reference value: 30.7%); assay type: functional
HeLa [5] = assay: Synergistic antiproliferative activity against human HeLa cells at 2.5 to 5 uM after 72 hrs in presence of 6TP by alamar blue assay; assay type: functional, cell-based
MIA PaCa-2 [6] = assay: Synergistic antiproliferative activity against human MIAPaCa2 cells assessed as cell death at 5 uM after 72 hrs in presence of 10 uM 6TP by alamar blue assay (reference value: 6.9%); assay type: functional
MIA PaCa-2 [7] = assay: Synergistic antiproliferative activity against human MIAPaCa2 cells assessed as cell death at 2.5 uM after 72 hrs in presence of 10 uM 6TP by alamar blue assay (reference value: 6.9%); assay type: functional
REH [8] = assay: Synergistic antiproliferative activity against human REH cells assessed as cell death at 2.5 uM after 72 hrs in presence of 25 uM 6TP by alamar blue assay (reference value: 12.2%); assay type: functional
REH [9] = assay: Synergistic antiproliferative activity against human REH cells assessed as cell death at 5 uM after 72 hrs in presence of 25 uM 6TP by alamar blue assay (reference value: 12.2%); assay type: functional
MIA PaCa-2 [10] = assay: Synergistic antiproliferative activity against human MIAPaCa2 cells assessed as cell death at 2.5 uM after 72 hrs in presence of 25 uM 6TP by alamar blue assay (reference value: 6.4%); assay type: functional
REH [11] = assay: Synergistic antiproliferative activity against human REH cells assessed as cell death at 5 uM after 72 hrs in presence of 50 uM 6TP by alamar blue assay (reference value: 21.9%); assay type: functional
REH [12] = assay: Synergistic antiproliferative activity against human REH cells assessed as cell death at 5 uM after 72 hrs in presence of 100 uM 6TP by alamar blue assay (reference value: 49.5%); assay type: functional
MIA PaCa-2 [13] = assay: Synergistic antiproliferative activity against human MIAPaCa2 cells assessed as cell death at 5 uM after 72 hrs in presence of 25 uM 6TP by alamar blue assay (reference value: 6.4%); assay type: functional
A549 [14] = assay: Antiproliferative activity against human A549 cells assessed as reduction in cell viability after 72 hrs by alamar blue assay; assay type: functional, cell-based; settings: A549, 72 h
Procedure, shortened: (§1)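 Cell lines from ATCC, grown in medium with FBS and antibiotics at 37 °C, 5% CO2, 95% humidity. Compound DMSO stocks diluted in medium over 31.6 nM–200 μM, tested in triplicate. Plated at 2000 cells/well (adherent) or 3500 (suspension). After 69 h of continuous exposure, Alamar Blue was added for 3 h more. Fluorescence read at ex 560/em 590 nm. IC50 from ≥3 independent experiments.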

MIA PaCa-2 [15] = assay: Synergistic antiproliferative activity against human MIAPaCa2 cells assessed as cell death at 5 uM after 72 hrs in presence of 50 uM 6TP by alamar blue assay (reference value: 13.8%); assay type: functional
A549 [16] = assay: Synergistic antiproliferative activity against human A549 cells at 2.5 to 5 uM after 72 hrs in presence of 6TP by alamar blue assay; assay type: functional, cell-based
U-937 [17] = assay: Synergistic antiproliferative activity against human U937 cells at 2.5 to 5 uM after 72 hrs in presence of 6TP by alamar blue assay based Chou-Talalay method; assay type: functional, cell-based
MIA PaCa-2 [18] = assay: Synergistic antiproliferative activity against human MIAPaCa2 cells assessed as cell death at 2.5 uM after 72 hrs in presence of 100 uM 6TP by alamar blue assay (reference value: 30.7%); assay type: functional
REH [19] = assay: Synergistic antiproliferative activity against human REH cells assessed as cell death at 2.5 uM after 72 hrs in presence of 100 uM 6TP by alamar blue assay (reference value: 49.5%); assay type: functional
MIA PaCa-2 [20] = assay: Synergistic antiproliferative activity against human MIAPaCa2 cells assessed as cell death at 2.5 uM after 72 hrs in presence of 50 uM 6TP by alamar blue assay (reference value: 13.8%); assay type: functional
REH [21] = assay: Synergistic antiproliferative activity against human REH cells assessed as cell death at 2.5 uM after 72 hrs in presence of 10 uM 6TP by alamar blue assay (reference value: 10.8%); assay type: functional
REH [22] = assay: Synergistic antiproliferative activity against human REH cells assessed as cell death at 5 uM after 72 hrs in presence of 10 uM 6TP by alamar blue assay (reference value: 10.8%); assay type: functional
REH [23] = assay: Synergistic antiproliferative activity against human REH cells assessed as cell death at 2.5 uM after 72 hrs in presence of 50 uM 6TP by alamar blue assay (reference value: 21.9%); assay type: functional
[24] = Inhibition of UDPGDH/UGT-1A in hepatocytes (unknown origin) assessed as reduction in BDG production at 5 uM by HPLC analysis; assay type: ADME, cell-based; settings: human
[25] = Inhibition of Streptococcus pyogenes UDPGDH expressed in Escherichia coli/rat liver microsome UGT-1A assessed as reduction in BDG production at 5 uM by HPLC analysis; assay type: ADME; settings: microsomes
Procedure, shortened: (§2)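 Coupled in vitro model in phosphate buffer with alamethicin. Microsomal UGT-1A 4.4 units/mL, 2 mM bilirubin, 10 mM NAD+, 5 mM UDPG, UDPGDH:UGT-1A ratio 1:2200. Reaction started by adding UDPGDH. UDPGA-rescue arm included 15 μM UDPGA. Bilirubin mono- and diglucuronide formation measured by HPLC.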

[26] = Inhibition of UDPGDH/UGT-1A in hepatocytes (unknown origin) assessed as reduction in BMG production at 5 uM in presence of UDPGA by HPLC analysis; assay type: ADME, cell-based; settings: human
[27] = Inhibition of Streptococcus pyogenes UDPGDH expressed in Escherichia coli/rat liver microsome UGT-1A assessed as reduction in BMG production at 5 uM by HPLC analysis; assay type: ADME; settings: microsomes; procedure, shortened: as §2
[28] = Inhibition of Streptococcus pyogenes UDPGDH expressed in Escherichia coli/rat liver microsome UGT-1A assessed as reduction in BMG production at 5 uM in presence of UDPGA by HPLC analysis; assay type: ADME; settings: microsomes; procedure, shortened: as §2
[29] = Inhibition of Streptococcus pyogenes UDPGDH expressed in Escherichia coli/rat liver microsome UGT-1A assessed as reduction in BDG production at 5 uM in presence of UDPGA by HPLC analysis; assay type: ADME; settings: microsomes; procedure, shortened: as §2
U-937 [30] = assay: Antiproliferative activity against human U937 cells assessed as reduction in cell viability after 72 hrs by alamar blue assay; assay type: functional, cell-based; settings: U-937, 72 h; procedure, shortened: as §1
REH [31] = assay: Synergistic antiproliferative activity against human REH cells at 2.5 to 5 uM uM after 72 hrs in presence 6TP by alamar blue assay based alamar blue assay; assay type: functional, cell-based
HeLa [32] = assay: Antiproliferative activity against human HeLa cells assessed as reduction in cell viability after 72 hrs by alamar blue assay; assay type: functional, cell-based; procedure, shortened: as §1
MIA PaCa-2 [33] = assay: Antiproliferative activity against human MIAPaCa2 cells assessed as reduction in cell viability after 72 hrs by alamar blue assay; assay type: functional, cell-based; settings: MIA PaCa-2, 72 h; procedure, shortened: as §1
[34] = Inhibition of Streptococcus pyogenes UDPGDH expressed in Escherichia coli/rat liver microsome UGT-1A assessed as reduction in BDG production at 10 uM by HPLC analysis; assay type: ADME; settings: microsomes; procedure, shortened: as §2
[35] = Inhibition of Streptococcus pyogenes UDPGDH expressed in Escherichia coli/rat liver microsome UGT-1A assessed as reduction in BMG production at 10 uM by HPLC analysis; assay type: ADME; settings: microsomes; procedure, shortened: as §2

Ki [1] | Ki [3] | Structure (SMILES) | Activity (MIA PaCa-2 [4]) | Activity (HeLa [5]) | Activity (MIA PaCa-2 [6]) | Activity (MIA PaCa-2 [7]) | Activity (MIA PaCa-2 [10]) | Activity (MIA PaCa-2 [13]) | IC50 (A549 [14]) | Activity (MIA PaCa-2 [15]) | Activity (A549 [16]) | Activity (U-937 [17]) | Activity (MIA PaCa-2 [18]) | Activity (MIA PaCa-2 [20]) | Activity (REH [31]) | further results
288 µM | 111 µM | Sc1ncnc2nc[nH]c12 [MERCAPTOPURINE ANHYDROUS] |  |  |  |  |  |  |  |  |  |  |  |  |  | inhibition (INH) [2]: Active
 |  | COCOc1cc(OC)c(C(=O)/C=C/c2ccccc2)c(OCOC)c1 | 61.2% | inactive | 25.4% | 16.5% | 18.6% | 30% | 7.2 µM | 40.8% | inactive | inactive | 49.1% | 25.1% |  | Activity (REH [8]): 13.5%; Activity (REH [9]): 19.1%; Activity (REH [11]): 26.1%; Activity (REH [12]): 51%; Activity (REH [19]): 51%; Activity (REH [21]): 11.1%; Activity (REH [22]): 12.7%; Activity (REH [23]): 22.1%
7 µM | 5 µM | O=c1[nH]c(=S)c2[nH]c(=O)[nH]c2[nH]1 |  |  |  |  |  |  |  |  |  |  |  |  |  | inhibition (INH) [24]: Active; inhibition (INH) [25]: Active; inhibition (INH) [26]: Not Active; inhibition (INH) [27]: Active; inhibition (INH) [28]: Not Active; inhibition (INH) [29]: Not Active
 |  | COCOc1cc(OCOC)c(C(=O)/C=C/c2ccccc2)c(OCOC)c1 | 19.3% | inactive | 18.4% | 14.2% | 15% | 17.3% | > 20 µM | 17% | inactive | inactive | 17.6% | 16.9% | inactive | IC50 (U-937 [30]): 7.4 µM; IC50 (HeLa [32]): 12.2 µM; IC50 (MIA PaCa-2 [33]): > 20 µM
 |  | COCOc1cc(O)c(C(=O)/C=C/c2ccccc2)c(OCOC)c1 | 19.9% | inactive | 8.1% | 7% | 7.2% | 8.2% |  | 13% | inactive | inactive | 15.2% | 9.7% | inactive | 
 |  | CNC(=O)c1cc(Oc2ccc(NC(=O)Nc3ccc(Cl)c(C(F)(F)F)c3)c(F)c2)ccn1 [REGORAFENIB] |  |  |  |  |  |  |  |  |  |  |  |  |  | inhibition (INH) [34]: Active; inhibition (INH) [35]: Active
